Test results: ChEMBL document CHEMBL4513216, “Probing the Open Global Health Chemical Diversity Library for Multistage-Active Starting Points for Next-Generation Antimalarials” (ACS Infect Dis, 2020)

Assay: Toxicity liver stage against HepG2, at 10uM
Type: cell-based
Parameters: test concentration 10 uM, cell line HepG2-A16-CD81EGFP
Conditions: human, HepG2-A16-CD81EGFP cells; read-out: INHIBITION
Outline: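 Uninfected HepG2-A16-CD81EGFP cells, 3 × 10^3 per well, 1536-well, plated on prespotted compound at 10 μM final, parasite-free screening media added to match infected plates; puromycin 10 μM positive, DMSO 0.5% negative; run in parallel with 48 h PbLuc assay at 37 °C, 5% CO2; viability by CellTiter-Glo luminescence, normalized to controls.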

Row | SMILES | cytotoxicity at 10 µM [%]
1 | Cc1cc(CNC(=O)C2CCC(=O)N(Cc3ccccc3F)C2)on1 (stereo not given) | -5.26
2 | CCCN(CCC)c1nc(N)nc(-c2cc(Cl)ccc2OC)n1 | 7.43
3 | Cc1csc(C(=O)N2CCC(S(C)(=O)=O)CC2)c1 | 2.7
4 | O=C(C1CCCO1)N1CCc2nnc(Cn3cccc3)n2CC1 (stereo not given) | 13.9
5 | CCOc1cc(=O)n2c(c1C(=O)OCc1cccc(C)c1)CCCC2 | -15.1
6 | Nc1nc(N2CCCCCC2)ncc1C(=O)NCc1ccc(F)c(Cl)c1 | -0.585
7 | O=C(c1ccco1)N1CCOCC2(C1)CN(c1ccccc1)C(=O)CO2 (stereo not given) | -10.1
8 | COc1ccc(OC)c(C(C)Nc2nc3c(C)nn(C)c3c(=O)n2C)c1 (stereo not given) | -15
9 | CN1C[C@H](c2ccccc2)[C@H]2CN(C(=O)Cc3cccc(O)c3)CC[C@H]21 | 4.98
10 | Cc1cccc(CN2CCCC(c3nccs3)C2)n1 (stereo not given) | 8.38
11 | CSCC[C@H]1CN2CCC[C@H]2CN1Cc1coc2ccc(C)cc2c1=O | -1.04
12 | Cc1nccc(C2CCCCN2Cc2cccc(F)c2)n1 (stereo not given) | -11.6
13 | COc1cc(Cl)c(NC(=O)c2cc3c([nH]c2=O)CCCC3=O)cc1OC | -5.21
14 | COCc1c(Br)cccc1NC(=O)N(C)CCO | -9.95
15 | O=S(=O)(c1ccccc1N1CC(n2cccn2)C1)C(F)(F)F | 6.68
16 | CC(C)OCCC1CCCCN1S(N)(=O)=O (stereo not given) | 7.36
17 | CC(=O)N1CCN(CCNC(=O)NC(C)Cn2ccnc2)CC1 (stereo not given) | 5.74
18 | CCN(Cc1cnn(C)c1)S(=O)(=O)c1ccc(NC(C)=O)cc1 | 3.59
19 | COc1ncnc(N(C)C)c1NC(=O)Cc1cc(F)ccc1F | -2.67
20 | O=C(Nc1cc(-c2ccccc2)on1)N1CCN(CCO)CC1 | 3.3
21 | CCN(CCc1nccs1)C(=O)c1sccc1C | -0.682
22 | Cc1cn2nc(N3CCCC3C(=O)N3CCSCC3)sc2n1 (stereo not given) | 10.9
23 | O=C(COCc1ccccc1)Nc1ccccn1 | -27.7
24 | CCOCc1ccc(NC(=O)N2CCCC2c2nncn2C)cc1 (stereo not given) | 6.53
25 | Cc1nn(C)c(C)c1C(=O)N1CCN(c2ccncc2Cl)CC1 | -2.25
26 | O=S(=O)(Nc1ccon1)c1cc(Cl)cc2c1OCC2 | 5.81
27 | CC(C)Oc1ncccc1CNC(=O)NC(C)c1cccs1 (stereo not given) | -2.3

Row | SMILES | cytotoxicity at 10 µM [%]
28 | CCn1cc(NC(=O)NCC2(N3CCOCC3)CCSC2)cn1 (stereo not given) | -17.1
29 | O=C(c1cocn1)N1C[C@@H]2COC[C@]2(COc2cccnc2)C1 | -107
30 | Cn1cccc1C(=O)N1C[C@@H]2C[C@@H](c3nnc(C4CC4)o3)O[C@@H]2C1 | -112
31 | COCCNC(=O)[C@@H]1CN(c2ncccn2)C[C@H]2OCC[C@H]21 | -68.4
32 | CCCS(=O)(=O)NC1CCc2c(ccc(=O)n2CC2CC2)C1 (stereo not given) | -67.3
33 | O=C1CC2(CCN(Cc3ccoc3)C2)CN1c1cncnc1 (stereo not given) | -69.4
34 | Cc1ccc(S(=O)(=O)N2CCC3(CC(C(=O)NCC4CC4)=NO3)C2)cc1 (stereo not given) | 4.35
35 | CN(Cc1nc(-c2cccs2)no1)Cc1nc2c(s1)CCCC2 | 3.01
36 | Cc1nc(CCN(C)C(=O)CCNC(=O)c2ccccc2F)no1 | 6.35
37 | COc1cccc(N2CCC(N3CCOC(C(F)(F)F)C3)CC2)c1 (stereo not given) | -1.71
38 | CCc1noc(CN(C)C(=O)C2COc3ccccc3C2)n1 (stereo not given) | 1.3
39 | CN(CCc1cn[nH]c1)C(=O)C(c1ccc(F)cc1)N(C)C (stereo not given) | -19.5
40 | Cc1cc(NCCS(C)(=O)=O)n2nc(C)cc2n1 | -14
41 | O=C(NCCn1ccnc1C1CCOC1)c1cccnc1 (stereo not given) | -0.757
42 | NCC1Cc2cc(-c3nccc(N4CCC(O)CC4)n3)cc(Cl)c2O1 (stereo not given) | -4.33
43 | Cc1nc(O)cc(C2CCN(C(=O)CN(C)c3ccccc3)CC2)n1 | 8.92
44 | Cc1ccc(F)cc1S(=O)(=O)N1C[C@@H](C)[C@@](C)(O)C1 | -0.784
45 | COCCN1CCC(CN(Cc2ccncc2)C2CCC2)CC1 | -2.33
46 | Cc1cccc(C)c1OC1CN(C(=O)C2CCCN(C(=O)N(C)C)C2)C1 (stereo not given) | -0.545
47 | Cc1cc(C)c2nc(CNCCNS(C)(=O)=O)cc(O)c2c1 | 0.145
48 | CCCN1CCN(C(=O)c2cc3ccccc3cn2)[C@H]2CS(=O)(=O)C[C@H]21 | 1.1
49 | CC(C)c1noc(-c2ccc(NCCCC3CCOC3)nc2)n1 (stereo not given) | -7.37
50 | O=c1n(CCn2cccc2)nc(C2CCNCC2)n1Cc1ccccc1 | -2.06
51 | Cc1cccc(SC2CCN(C(=O)CCCn3cnnn3)CC2)c1 | 0.647
52 | COC(=O)CCCn1ccnc1-c1ccc(OC)c(F)c1F | -2.8
53 | CCC(C)N(Cc1ccncc1)C(=O)CCSC (stereo not given) | -0.146
54 | CCCc1cc(NCCn2cccn2)n2nccc2n1 | 0.988

Row | SMILES | cytotoxicity at 10 µM [%]
55 | Cc1cc(C(=O)N(C)Cc2cnn(C)c2)c(NC(=O)C(C)(C)C)s1 | 0.254
56 | CC(=O)Nc1ccc(S(=O)(=O)Nc2c(F)cccc2F)cc1 | 12.6
57 | c1ncn(Cc2nnc(C3CCN(CC4CC4)CC3)n2C2CC2)n1 | 5.2
58 | COc1cccc(CCC2CCCN(C(=O)c3ccccn3)C2)c1 (stereo not given) | -0.237
59 | CSc1cccc(CNC(=O)C2CC(=O)N(C3CC3)C2)c1 (stereo not given) | -12.3
60 | O=C(NCCCSC1CCCCC1)C1NCCc2[nH]cnc21 (stereo not given) | -0.283
61 | O=C1NCCN(C(=O)c2cn3ccsc3n2)C1c1cccc(F)c1 (stereo not given) | -5.18
62 | O=C(NC[C@@H]1CCCN1)c1cc(COc2cccc(C(F)(F)F)c2)[nH]n1 | -8.31
63 | CC(=O)NCCc1cc(N2CCN(C(C)=O)CC2)nc(C2CC2)n1 | 2.24
64 | CC(C(N)=O)N(C)CCCc1cc(-c2ccccc2)no1 (stereo not given) | -5.01
65 | COc1ccc(COCC(O)CNC(=O)c2cnc(C)cn2)cc1 (stereo not given) | -2
66 | Cc1csc(CNC(=O)NCCc2ccc3c(c2)OCCO3)n1 | 4.74
67 | O=C(c1ccoc1)N1CCC2(CCC(=O)N2Cc2ccncc2)CC1 | -1
68 | OCCN1CCOC2(CCCN(c3cccc(F)c3)C2)C1 (stereo not given) | 2.01
69 | Fc1cnc(N2CC[C@@H](N3CCOCC3)[C@@H]2Cc2cccnc2)nc1 | 11.7
70 | N#Cc1ccc(N2CCC3(CCC(=O)N3Cc3ccncc3)CC2)nc1 | -109
71 | COc1cc(N2CC[C@@H](O)[C@@H]2Cc2ccncc2)ncn1 | -84.5
72 | O=S(=O)(N1CCCC1)N1C[C@@H](c2cccc(F)c2)[C@@H]2NCCCCC[C@H]21 | -25
73 | Cc1nc(CN2CC[C@H]3[C@H]2CCN3c2ncccn2)cs1 | -0.603
74 | Cc1cccc(CN2Cc3nccn3CC(CN3CCOCC3)C2)c1 (stereo not given) | -75.2
75 | CN(C)CC1CN(Cc2ccc3c(c2)OCO3)Cc2nccn2C1 (stereo not given) | -0.362
76 | COCCN1C[C@@H]2[C@@H](OC)CCN(Cc3cccc(C)n3)[C@@H]2C1 | -9.41
77 | COCCN1CCc2c(CNC(=O)c3nccn3C)cncc2C1 | -107
78 | O=C1CN(C(=O)C2CCC3(CC2)CNC(=O)c2ccccc2O3)CCN1 (stereo not given) | -11.6
79 | CCCN1C[C@@H]2CC[C@H]1CN(C(=O)c1ccc(N(C)CCO)cc1)C2 | -6.47
80 | COC(=O)N1C[C@@H]2CC[C@H]1CN(Cc1ccncc1)C2 | -10
